≈ marks a conversion by molar mass, not a printed value.
Experiments:
[1] = system: Mycobacterium tuberculosis; assay: Antimicrobial activity against Mycobacterium tuberculosis H37Rv ATCC 27294 incubated for 7 days by BacTiter-Glo cell viability assay; type: functional, organism-based; details: for MIC: H37Rv ATCC 27294, 168 h; for IC50 / IC90: H37Rv ATCC 27294, BacTiter-Glo, 168 h
[2] = system: Mycobacterium tuberculosis; assay: Antimicrobial activity against non-replicating Mycobacterium tuberculosis H37Rv SRI 1345 assessed as inhibition of visual growth incubated for 7 days under anaerobic condition by low oxygen recovery assay; type: functional; details: H37Rv SRI 1345, 168 h
[3] = system: Mycobacterium tuberculosis; assay: Antimicrobial activity against Mycobacterium tuberculosis H37Rv ATCC 27294 infected in mouse J774 cells assessed as log reduction in bacterial burden at 10 times MIC measured 7 days postinfection relative to control; type: functional
Outline: (§1)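 Macrophages infected with H37Rv and treated at three concentrations 10-fold apart, chosen from the primary-screen H37Rv data. The middle concentration brackets the reported MIC, with the others ten-fold below and ten-fold above it. Read-out is log-reduction of intracellular bacterial burden.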

[4] = system: Mycobacterium tuberculosis; assay: Antimicrobial activity against Mycobacterium tuberculosis H37Rv SRI 1345 assessed as growth inhibition at MIC after 7 days; type: functional
Outline: (§2)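 MIC in µg/mL, retested on susceptible H37Rv (SRI 1345) in the same panel as single-drug-resistant strains: isoniazid-, rifampin- and ofloxacin-resistant. Percent inhibition recorded at the MIC concentration. Ratio taken as MIC H37Rv / MIC resistant strain.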

[5] = system: Mycobacterium tuberculosis; assay: Antimicrobial activity against Mycobacterium tuberculosis H37Rv ATCC 27294 infected in mouse J774 cells assessed as growth inhibition at 10 times lower MIC measured 7 days postinfection; type: functional; outline: as §1
[6] = system: Mycobacterium tuberculosis; assay: Antimicrobial activity against Mycobacterium tuberculosis H37Rv ATCC 27294 infected in mouse J774 cells assessed as log reduction in bacterial burden at 10 times lower MIC measured 7 days postinfection relative to rifampicin; type: functional; outline: as §1
J774 [7] = assay: Cytotoxicity against mouse J774 cells assessed as cell viability at 10 times lower MIC by MTT assay relative to control; type: cell-based
[8] = system: Mycobacterium tuberculosis; assay: Antimicrobial activity against Mycobacterium tuberculosis H37Rv SRI 1345 after 7 days; type: functional; details: H37Rv SRI 1345, 168 h; outline: as §2
J774 [9] = assay: Cytotoxicity against mouse J774 cells assessed as cell viability at MIC by MTT assay relative to control; type: cell-based
[10] = system: Mycobacterium tuberculosis; assay: Antimicrobial activity against Mycobacterium tuberculosis H37Rv ATCC 27294 infected in mouse J774 cells assessed as log reduction in bacterial burden at MIC measured 7 days postinfection relative to control; type: functional; outline: as §1
[11] = system: Mycobacterium tuberculosis; assay: Antimicrobial activity against Mycobacterium tuberculosis H37Rv ATCC 27294 infected in mouse J774 cells assessed as log reduction in bacterial burden at 10 times lower MIC measured 7 days postinfection relative to control; type: functional; outline: as §1
J774 [12] = assay: Cytotoxicity against mouse J774 cells assessed as cell viability at 10 times MIC by MTT assay relative to control; type: cell-based
[13] = system: Mycobacterium tuberculosis; assay: Antimicrobial activity against Mycobacterium tuberculosis H37Rv SRI 1345 assessed as inhibition of visual growth after 18 to 24 hrs; type: functional; details: read-out: MBC99.9
[14] = system: Mycobacterium tuberculosis; assay: Ratio of MBC for Mycobacterium tuberculosis H37Rv SRI 1345 to MIC for Mycobacterium tuberculosis H37Rv SRI 1345; type: functional
Outline: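 MBC read from colony-forming unit counts; ratio computed as MBC / MIC against H37Rv.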

Row | Compound | MIC [1] [µM] | IC50 [1] [µM] | IC90 [1] [µM] | also measured
1 | Cc1c(C(=O)/C=C/c2ccc([N+](=O)[O-])o2)[n+]([O-])c2ccccc2[n+]1[O-] | 25 (≈ 8.53 µg/mL) | 17.3 | 24.6 | –
2 | Cc1ccc2c(c1)[n+]([O-])c(C(=O)/C=C/c1ccc([N+](=O)[O-])o1)c(C)[n+]2[O-] | 50 (≈ 17.8 µg/mL) | 29.7 | 38.1 | –
3 | CC(C)C(=O)c1c(C(F)(F)F)nc2cc(N3CCOCC3)c(N3CCOCC3)cc2[n+]1[O-] | 25 (≈ 11.4 µg/mL) | 8.3 | 17.9 | –
4 | CC(=O)c1c(C(F)(F)F)nc2cc(F)c(N3CCSCC3)cc2[n+]1[O-] | 3.1 (≈ 1.16 µg/mL) | 1.3 | 1.8 | MIC [2]: > 12 µg/mL; log reduction in bacterial burden [3]: 1.76; growth inhibition (GI) [4]: 51%; growth inhibition (GI) [5]: >99%; Log reduction in bacterial burden relative to rifampicin [6]: 3; Activity (J774 [7]): 70%; MIC [8]: 0.75 µg/mL (≈ 2 µM); Activity (J774 [9]): 81%; log reduction in bacterial burden [10]: 1.66; log reduction in bacterial burden [11]: 2.17; Activity (J774 [12]): 26%
5 | O=C(c1ccc(F)cc1)c1c(C(F)(F)F)[n+]([O-])c2cc(Cl)c(Cl)cc2[n+]1[O-] | 6.2 (≈ 2.61 µg/mL) | 3.6 | 4.5 | –
6 | CC(=O)c1c(C(F)(F)F)[n+]([O-])c2cc(F)c(N3CCC(O)CC3)cc2[n+]1[O-] | 12.5 (≈ 4.87 µg/mL) | 5.4 | 10.7 | –
7 | CC(=O)c1c(C(F)(F)F)[n+]([O-])c2cc(N3CCCCC3)c(N3CCCCC3)cc2[n+]1[O-] | 6.2 (≈ 2.72 µg/mL) | 2.2 | 4.6 | –
8 | CC(=O)c1c(C(F)(F)F)[n+]([O-])c2cc(F)c(N3CCC(N4CCOCC4)CC3)cc2[n+]1[O-] | 12.5 (≈ 5.73 µg/mL) | 4 | 7.2 | –
9 | CC[C@@H](CO)NCCN[C@@H](CC)CO [ETHAMBUTOL] | 6.2 (≈ 1.27 µg/mL) | 1.2 | 1.8 | –
10 | Cc1c(C(=O)/C=C/c2ccccc2)[n+]([O-])c2cc(Cl)ccc2[n+]1[O-] | 3.1 (≈ 1.06 µg/mL) | 1.5 | 1.7 | log reduction in bacterial burden [3]: 1.76; growth inhibition (GI) [4]: 80%; growth inhibition (GI) [5]: >99%; Log reduction in bacterial burden relative to rifampicin [6]: 3; Activity (J774 [7]): 70%; Activity (J774 [9]): 81%; log reduction in bacterial burden [10]: 1.68; log reduction in bacterial burden [11]: 2.11; Activity (J774 [12]): 26%
11 | NNC(=O)c1ccncc1 [ISONIAZID] | 0.3 (≈ 0.0411 µg/mL) | 0.1 | 0.2 | –
12 | NCC[C@H](O)C(=O)N[C@@H]1C[C@H](N)[C@@H](O[C@H]2O[C@H](CN)[C@@H](O)[C@H](O)[C@H]2O)[C@H](O)[C@H]1O[C@H]1O[C@H](CO)[C@@H](O)[C@H](N)[C@H]1O [AMIKACIN] | 0.2 (≈ 0.117 µg/mL) | 0.102 | 0.141 | –
13 | CC(=O)c1c(C(F)(F)F)[n+]([O-])c2cc(F)c(N3CCCCC3)cc2[n+]1[O-] | 1.6 (≈ 0.597 µg/mL) | 1 | 1.5 | MIC [2]: > 8 µg/mL; log reduction in bacterial burden [3]: 2.66; growth inhibition (GI) [4]: 78%; growth inhibition (GI) [5]: >90%; Log reduction in bacterial burden relative to rifampicin [6]: 3; Activity (J774 [7]): 83%; MIC [8]: 1 µg/mL (≈ 2.68 µM); Activity (J774 [9]): 53%; log reduction in bacterial burden [10]: 1.5; log reduction in bacterial burden [11]: 1.74; Activity (J774 [12]): 65%
14 | Cc1c(C(=O)/C=C/c2ccc([N+](=O)[O-])o2)[n+]([O-])c2cc(Cl)ccc2[n+]1[O-] | 25 (≈ 9.39 µg/mL) | 13.5 | 20.8 | –
15 | CCc1nc(N)nc(N)c1-c1ccc(Cl)cc1 [PYRIMETHAMINE] | 50 (≈ 12.4 µg/mL) | 23.6 | 36 | –
16 | O=C(c1ccc(F)cc1)c1c(C(F)(F)F)[n+]([O-])c2ccc(Cl)cc2[n+]1[O-] | 6.2 (≈ 2.4 µg/mL) | 3.7 | 4.5 | –
17 | Cc1c(C(=O)/C=C/c2ccc([N+](=O)[O-])s2)[n+]([O-])c2cc(Cl)ccc2[n+]1[O-] | 25 (≈ 9.79 µg/mL) | 7.3 | 13 | –
18 | O=C(c1ccc(F)cc1)c1c(C(F)(F)F)[n+]([O-])c2ccc(F)cc2[n+]1[O-] | 6.2 (≈ 2.3 µg/mL) | 3.1 | 4 | –
19 | O=C(c1ccco1)c1c(C(F)(F)F)nc2cc(Cl)c(N3CCOCC3)cc2[n+]1[O-] | – | > 100 | > 100 | –
20 | N[C@@H]1CONC1=O [CYCLOSERINE] | 50 (≈ 5.1 µg/mL) | 20.8 | 33.1 | –
21 | O=C(c1ccco1)c1c(C(F)(F)F)[n+]([O-])c2cc(Cl)c(N3CCOCC3)cc2[n+]1[O-] | 3.1 (≈ 1.38 µg/mL) | 1.2 | 2.1 | MIC [2]: 0.25 µg/mL (≈ 0.563 µM); log reduction in bacterial burden [3]: 2.67; growth inhibition (GI) [4]: 61%; growth inhibition (GI) [5]: >90%; Log reduction in bacterial burden relative to rifampicin [6]: 3; Activity (J774 [7]): 88%; MIC [8]: 2 µg/mL (≈ 4.51 µM); log reduction in bacterial burden [10]: 1.57; log reduction in bacterial burden [11]: 1.68; Activity (J774 [12]): 37%
22 | CO[C@H]1/C=C/O[C@@]2(C)Oc3c(C)c(O)c4c(O)c(c(/C=N/N5CCN(C)CC5)c(O)c4c3C2=O)NC(=O)/C(C)=C\C=C\[C@H](C)[C@H](O)[C@@H](C)[C@@H](O)[C@@H](C)[C@H](OC(C)=O)[C@@H]1C [RIFAMPIN] | 0.04 (≈ 0.0329 µg/mL) | 0.02 | 0.03 | MBC [13]: 0.78 µg/mL (≈ 0.948 µM); MIC [2]: 0.39 µg/mL (≈ 0.474 µM); log reduction in bacterial burden [3]: 2.68; growth inhibition (GI) [4]: 55%; Activity (J774 [7]): 93%; MIC [8]: 0.05 µg/mL (≈ 0.0608 µM); Activity (J774 [9]): 87%; log reduction in bacterial burden [10]: 1.73; Ratio [14]: 15.6; log reduction in bacterial burden [11]: 0.48; Activity (J774 [12]): 80%
23 | Cc1ccc2c(c1)[n+]([O-])c(C(=O)/C=C/c1ccc([N+](=O)[O-])s1)c(C)[n+]2[O-] | – | > 100 | > 100 | –
24 | CCOC(=O)c1c(C(F)(F)F)nc2cc(Cl)c(N3CCOCC3)cc2[n+]1[O-] | – | > 100 | > 100 | –
25 | Cc1ccc2c(c1)[n+]([O-])c(C(=O)/C=C/c1ccccc1)c(C)[n+]2[O-] | 25 (≈ 8.01 µg/mL) | 7.2 | 14.7 | –
26 | Cc1c(C(=O)/C=C/c2ccc([N+](=O)[O-])s2)[n+]([O-])c2cc(Cl)c(Cl)cc2[n+]1[O-] | – | > 100 | > 100 | –
27 | Cc1c(C(=O)/C=C/c2ccccc2)[n+]([O-])c2ccccc2[n+]1[O-] | 12.5 (≈ 3.83 µg/mL) | 5.8 | 11.5 | –
28 | O=C(c1ccc(F)cc1)c1c(C(F)(F)F)[n+]([O-])c2cc(F)c(F)cc2[n+]1[O-] | 12.5 (≈ 4.85 µg/mL) | 5.2 | 8 | –
29 | Cc1c(C(=O)/C=C/c2ccc([N+](=O)[O-])s2)[n+]([O-])c2ccccc2[n+]1[O-] | – | > 100 | > 100 | –

From ChEMBL document CHEMBL3792280, “Design and synthesis of novel quinoxaline derivatives as potential candidates for treatment of multidrug-resistant and latent tuberculosis” (Bioorg Med Chem Lett, 2016)
